Source: ChEMBL document CHEMBL4028832, “Design and synthesis of 1,2,3-triazolo-phenanthrene hybrids as cytotoxic agents” (Bioorg Med Chem Lett, 2017)
pIC50: −log10 of the molar value. Activity calls are given as the source filed them. The rule behind the calls is not given here.

Columns and labels:
4T1 = test: Cytotoxicity against mouse 4T1 cells after 48 hrs by MTT assay; format: functional, cell-based; conditions: 4T1, 48 h
Procedure, shortened: (§1)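 The human cancer lines and mouse 4T1 breast cells were treated with compound for 48 h and assessed by MTT assay. IC50 is the concentration giving 50% inhibition. 5-Fluorouracil served as the MTT standard.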

DU-145 [1] = test: Cytotoxicity against human DU145 cells after 48 hrs by MTT assay; format: functional, cell-based; conditions: DU-145, 48 h; procedure, shortened: as §1
BT-549 = test: Cytotoxicity against human BT549 cells after 48 hrs by MTT assay; format: functional, cell-based; conditions: BT-549, 48 h; procedure, shortened: as §1
HGC-27 = test: Cytotoxicity against human HGC27 cells after 48 hrs by MTT assay; format: functional, cell-based; conditions: HGC-27, 48 h; procedure, shortened: as §1
MDA-MB-453 = test: Cytotoxicity against human MDA-MB-453 cells after 48 hrs by MTT assay; format: functional, cell-based; conditions: MDA-MB-453, 48 h; procedure, shortened: as §1
PC-3 = test: Cytotoxicity against human PC3 cells after 48 hrs by MTT assay; format: functional, cell-based; conditions: PC-3, 48 h; procedure, shortened: as §1
A549 = test: Cytotoxicity against human A549 cells after 48 hrs by MTT assay; format: functional, cell-based; conditions: A549, 48 h; procedure, shortened: as §1
HeLa = test: Cytotoxicity against human HeLa cells after 48 hrs by MTT assay; format: functional, cell-based; procedure, shortened: as §1
MDA-MB-231 = test: Cytotoxicity against human MDA-MB-231 cells after 48 hrs by MTT assay; format: functional, cell-based; conditions: MDA-MB-231, 48 h; procedure, shortened: as §1
DU-145 [2] = test: Induction of apoptosis in human DU145 cells assessed as nuclear shrinkage at 2 to 8 uM after 48 hrs by phase contrast microscopic method; format: functional, cell-based
Procedure, shortened: (§2)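 Phase-contrast microscopy of DU145 cells treated at 2, 4 and 8 µM. Images were captured and scored against untreated control for cell detachment and nuclear shrinkage.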

DU-145 [3] = test: Induction of apoptosis in human DU145 cells assessed as increase in intracellular reactive oxygen species after 6 hrs by DCFDA dye based spectrofluorometeric method; format: functional, cell-based
Procedure, shortened: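 Intracellular ROS in DU145 cells was measured by DCFDA fluorescence after 6 h of treatment at several doses. Comparators were N-acetyl cysteine pretreatment before compound and H2O2-treated cells. Values are mean ± SD of three independent experiments.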

DU-145 [4] = test: Cell cycle arrest in human DU145 cells assessed as increase in accumulation at G0/G1 phase after 24 hrs by propidium iodide staining based FACS analysis; format: functional
DU-145 [5] = test: Induction of apoptosis in human DU145 cells assessed as formation of condensed nuclei at 2 to 8 uM after 24 hrs by DAPI staining based fluorescence microscopic method
DU-145 [6] = test: Induction of apoptosis in human DU145 cells assessed as chromatin condensation at 8 uM after 48 hrs by acridine orange/ethidium bromide staining-based fluorescence microscopic analysis; format: functional, cell-based
Procedure, shortened: (§3)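 Treated DU145 cells were double-stained with acridine orange and ethidium bromide and imaged by fluorescence microscopy. Acridine orange stains intact nuclei green; ethidium bromide stains nuclei of membrane-compromised cells red. Cells were scored for blebbing, chromatin condensation, shrinkage and apoptotic bodies versus control.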

DU-145 [7] = test: Cell cycle arrest in human DU145 cells assessed as accumulation at G2/M phase at 1 uM after 24 hrs by propidium iodide staining based FACS analysis (reference value: 16.38%); format: functional
DU-145 [8] = test: Cell cycle arrest in human DU145 cells assessed as accumulation at S phase at 8 uM after 24 hrs by propidium iodide staining based FACS analysis (reference value: 7.93%); format: functional
DU-145 [9] = test: Induction of apoptosis in human DU145 cells assessed as cell detachment at 2 to 8 uM after 48 hrs by phase contrast microscopic method; format: functional, cell-based; procedure, shortened: as §2
DU-145 [10] = test: Induction of apoptosis in human DU145 cells assessed as loss of mitochondrial membrane potential after 24 hrs by JC1 staining-based fluorescence microscopic method; format: functional, cell-based
Procedure, shortened: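 DU145 cells were treated at 2, 4 and 8 µM for 24 h and stained with JC-1. Orange aggregates mark polarised mitochondria and green monomers mark depolarised ones, imaged by fluorescence. JC-1 aggregate intensity was quantified by spectrofluorometry.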

DU-145 [11] = test: Induction of apoptosis in human DU145 cells assessed as apoptotic body formation at 8 uM after 48 hrs by acridine orange/ethidium bromide staining-based fluorescence microscopic analysis; format: functional, cell-based; procedure, shortened: as §3
Bos taurus = organism: Bos taurus; test: Binding affinity to calf thymus DNA assessed as increase in viscosity at 5 uM by Rolling-ball viscometric method
DU-145 [12] = test: Cell cycle arrest in human DU145 cells assessed as accumulation at G2/M phase at 4 uM after 24 hrs by propidium iodide staining based FACS analysis (reference value: 16.38%); format: functional
DU-145 [13] = test: Cell cycle arrest in human DU145 cells assessed as accumulation at G0/G1 phase at 2 uM after 24 hrs by propidium iodide staining based FACS analysis (reference value: 64.1%); format: functional
DU-145 [14] = test: Induction of apoptosis in human DU145 cells assessed as cell shrinkage at 8 uM after 48 hrs by acridine orange/ethidium bromide staining-based fluorescence microscopic analysis; format: functional; procedure, shortened: as §3
DU-145 [15] = test: Cell cycle arrest in human DU145 cells assessed as accumulation at G0/G1 phase at 1 uM after 24 hrs by propidium iodide staining based FACS analysis (reference value: 64.1%); format: functional
DU-145 [16] = test: Cell cycle arrest in human DU145 cells assessed as accumulation at G2/M phase at 8 uM after 24 hrs by propidium iodide staining based FACS analysis (reference value: 16.38%); format: functional
DU-145 [17] = test: Cell cycle arrest in human DU145 cells assessed as accumulation at G0/G1 phase at 8 uM after 24 hrs by propidium iodide staining based FACS analysis (reference value: 64.1%); format: functional
DU-145 [18] = test: Cell cycle arrest in human DU145 cells assessed as accumulation at G0/G1 phase at 4 uM after 24 hrs by propidium iodide staining based FACS analysis (reference value: 64.1%); format: functional
DU-145 [19] = test: Cell cycle arrest in human DU145 cells assessed as accumulation at S phase at 1 uM after 24 hrs by propidium iodide staining based FACS analysis (reference value: 7.93%); format: functional
DU-145 [20] = test: Cell cycle arrest in human DU145 cells assessed as accumulation at S phase at 4 uM after 24 hrs by propidium iodide staining based FACS analysis (reference value: 7.93%); format: functional
DU-145 [21] = test: Induction of apoptosis in human DU145 cells assessed as horse shoe shaped nuclei at 2 to 8 uM after 24 hrs by DAPI staining based fluorescence microscopic method
DU-145 [22] = test: Induction of apoptosis in human DU145 cells assessed as membrane blebbing at 8 uM after 48 hrs by acridine orange/ethidium bromide staining-based fluorescence microscopic analysis; format: functional, cell-based; procedure, shortened: as §3
DU-145 [23] = test: Cell cycle arrest in human DU145 cells assessed as accumulation at S phase at 2 uM after 24 hrs by propidium iodide staining based FACS analysis (reference value: 7.93%); format: functional
DU-145 [24] = test: Cell cycle arrest in human DU145 cells assessed as accumulation at G2/M phase at 2 uM after 24 hrs by propidium iodide staining based FACS analysis (reference value: 16.38%); format: functional

With COc1cc2cc(Cn3cc(CN4C(=O)c5ccccc5C4=O)nn3)c3cc(OC)c(OC)cc3c2cc1OC the pIC50 (4T1) was 4.95, the pIC50 (DU-145 [1]) was 5.59 and the pIC50 (BT-549) was less than 4.70. It also gave a pIC50 (HGC-27) of 5.12, a pIC50 (MDA-MB-453) of less than 4.70 and a pIC50 (PC-3) of 5.12. It also gave a pIC50 (A549) of less than 4.70, a pIC50 (HeLa) of 4.90 and a pIC50 (MDA-MB-231) of 4.93.

For C=CCc1ccc(OCc2cn(Cc3cc4cc(OC)c(OC)cc4c4cc(OC)c(OC)cc34)nn2)c(OC)c1, the pIC50 (4T1) was 5.14, the pIC50 (DU-145 [1]) was less than 4.70 and the pIC50 (BT-549) was less than 4.70. It also gave a pIC50 (HGC-27) of 5.12, a pIC50 (MDA-MB-453) of less than 4.70 and a pIC50 (PC-3) of less than 4.70. For the same compound, the pIC50 (A549) was less than 4.70, the pIC50 (HeLa) was 5.15 and the pIC50 (MDA-MB-231) was less than 4.70.

COc1cc2cc(Cn3cc(COc4c(Br)cccc4Br)nn3)c3cc(OC)c(OC)cc3c2cc1OC was tested, and the pIC50 (4T1) was 5.13, the pIC50 (DU-145 [1]) was less than 4.70 and the pIC50 (BT-549) was less than 4.70. It also gave a pIC50 (HGC-27) of 5.44, a pIC50 (MDA-MB-453) of less than 4.70 and a pIC50 (PC-3) of 4.85. The pIC50 (A549) was less than 4.70, the pIC50 (HeLa) was 5.29 and the pIC50 (MDA-MB-231) was less than 4.70.

With COc1cc2cc(Cn3cc(CCO)nn3)c3cc(OC)c(OC)cc3c2cc1OC the pIC50 (4T1) was less than 4.70, the pIC50 (DU-145 [1]) was less than 4.70 and the pIC50 (BT-549) was less than 4.70. The pIC50 (HGC-27) was 4.85, the pIC50 (MDA-MB-453) was less than 4.70 and the pIC50 (PC-3) was less than 4.70. It also gave a pIC50 (A549) of less than 4.70, a pIC50 (HeLa) of 4.76 and a pIC50 (MDA-MB-231) of less than 4.70.

With COc1cc2cc(Cn3cc(CN4CCCc5ccccc54)nn3)c3cc(OC)c(OC)cc3c2cc1OC the pIC50 (4T1) was less than 4.70, the pIC50 (DU-145 [1]) was less than 4.70 and the pIC50 (BT-549) was less than 4.70. It also gave a pIC50 (HGC-27) of less than 4.70, a pIC50 (MDA-MB-453) of less than 4.70 and a pIC50 (PC-3) of 4.86. For the same compound, the pIC50 (A549) was less than 4.70, the pIC50 (HeLa) was less than 4.70 and the pIC50 (MDA-MB-231) was less than 4.70.

With COc1cc2cc(Cn3cc(CN4C(=O)c5cccc6cccc(c56)C4=O)nn3)c3cc(OC)c(OC)cc3c2cc1OC the Activity (DU-145 [2]) was “Active”, the pIC50 (4T1) was 5.38 and the Activity (DU-145 [3]) was “Dose-dependent effect”. For the same compound, the Activity (DU-145 [4]) was “Dose-dependent effect”, the Activity (DU-145 [5]) was “Active” and the pIC50 (DU-145 [1]) was 5.82. The Activity (DU-145 [6]) was “Active”, the Activity (DU-145 [7]) was 20.46% and the pIC50 (BT-549) was 5.43. The Activity (DU-145 [8]) was 1.91%, the Activity (DU-145 [9]) was “Active” and the pIC50 (HGC-27) was 5.29. For the same compound, the Activity (DU-145 [10]) was “Dose-dependent effect”, the Activity (DU-145 [11]) was “Active” and the Activity (Bos taurus) was “Active”. The pIC50 (MDA-MB-453) was 5.29, the Activity (DU-145 [12]) was 11.7% and the pIC50 (PC-3) was 5.07. For the same compound, the Activity (DU-145 [13]) was 73.32%, the Activity (DU-145 [14]) was “Active” and the Activity (DU-145 [15]) was 71.1%. The Activity (DU-145 [16]) was 7.64%, the Activity (DU-145 [17]) was 88.62% and the Activity (DU-145 [18]) was 80.37%. The Activity (DU-145 [19]) was 4.4%, the Activity (DU-145 [20]) was 5.37% and the Activity (DU-145 [21]) was “Active”. The Activity (DU-145 [22]) was “Active”, the pIC50 (A549) was less than 4.70 and the pIC50 (HeLa) was 5.54. For the same compound, the Activity (DU-145 [23]) was 6.37%, the pIC50 (MDA-MB-231) was 5.38 and the Activity (DU-145 [24]) was 16.71%.

In the case of COc1cc2cc(Cn3cc(COc4ccc5c(c4)OCO5)nn3)c3cc(OC)c(OC)cc3c2cc1OC, the pIC50 (4T1) was 5.19, the pIC50 (DU-145 [1]) was 4.78 and the pIC50 (BT-549) was 4.74. The pIC50 (HGC-27) was 5.02, the pIC50 (MDA-MB-453) was 4.72 and the pIC50 (PC-3) was 4.88. For the same compound, the pIC50 (A549) was 4.84, the pIC50 (HeLa) was less than 4.70 and the pIC50 (MDA-MB-231) was 4.90.

COc1cc2cc(Cn3cc(COc4cc(OC)c(OC)c(OC)c4)nn3)c3cc(OC)c(OC)cc3c2cc1OC showed a pIC50 (4T1) of less than 4.70, a pIC50 (DU-145 [1]) of less than 4.70 and a pIC50 (BT-549) of less than 4.70. It also gave a pIC50 (HGC-27) of 4.83, a pIC50 (MDA-MB-453) of less than 4.70 and a pIC50 (PC-3) of less than 4.70. The pIC50 (A549) was less than 4.70, the pIC50 (HeLa) was less than 4.70 and the pIC50 (MDA-MB-231) was 4.72.
